Converted amounts (≈) assume the structure as drawn.
Tests used:
Candida albicans [1] = assay: Antifungal activity against drug resistant Candida albicans DF2672R after 24 hrs by two fold serial dilution method; assay type: functional
In short: (§1)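 Candida grown on Sabouraud dextrose agar at 35 °C for 24 h, adjusted to ~5×10^3 CFU/mL. Two-fold dilutions from 100 to 0.78 μg/mL in Sabouraud dextrose broth, incubated at 35 °C for 24 h. MIC is the lowest concentration inhibiting growth by eye and by OD600. CLSI-based with minor modifications.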

Bacillus cereus = assay: Antibacterial activity against Bacillus cereus ATCC11778 by two fold serial dilution method; assay type: functional
In short: (§2)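 Broth microdilution (CLSI, minor modifications) in Sabouraud dextrose, Mueller−Hinton or RPMI 1640 broth; two-fold serial dilutions of compound from stock to final 100 to 0.78 μg/mL. MIC taken as lowest concentration giving no visible growth.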

Staphylococcus aureus [2] = assay: Antibacterial activity against methicillin resistant Staphylococcus aureus DM21455 by two fold serial dilution method; assay type: functional
In short: (§3)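 Broth microdilution per CLSI guidelines with minor modifications, run in Mueller−Hinton broth; MIC is the lowest concentration giving no visible growth.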

Staphylococcus aureus [3] = assay: Antibacterial activity against methicillin resistant Staphylococcus aureus DM9808R by two fold serial dilution method; assay type: functional; in short: as §3
[4] = Selectivity index, ratio of HC50 for New Zealand white rabbit RBC to MIC for Candida albicans ATCC 10231
Candida albicans [5] = assay: Antifungal activity against Candida albicans ATCC 10231 after 24 hrs by two fold serial dilution method; assay type: functional; conditions: ATCC 10231, 24 h; in short: as §1
Pseudomonas aeruginosa = assay: Antibacterial activity against Pseudomonas aeruginosa DM23155 by two fold serial dilution method; assay type: functional; in short: as §2
Staphylococcus aureus [6] = assay: Antibacterial activity against Staphylococcus aureus DM4001R by two fold serial dilution method; assay type: functional; in short: as §2
Klebsiella pneumoniae = assay: Antibacterial activity against Klebsiella pneumoniae DM4299 by two fold serial dilution method; assay type: functional; in short: as §2
Candida albicans [7] = assay: Antifungal activity against Candida albicans ATCC90028 after 24 hrs by two fold serial dilution method; assay type: functional; conditions: ATCC90028, 24 h; in short: as §1
Candida albicans [8] = assay: Antifungal activity against Candida albicans ATCC11651 after 24 hrs by two fold serial dilution method; assay type: functional; conditions: ATCC11651, 24 h; in short: as §1
Candida albicans [9] = assay: Antifungal activity against Candida albicans DF1976R after 24 hrs by two fold serial dilution method; assay type: functional; in short: as §1
Candida albicans [10] = assay: Antifungal activity against Candida albicans ATCC24433 after 24 hrs by two fold serial dilution method; assay type: functional; conditions: ATCC24433, 24 h; in short: as §1
[11] = Dissociation constant, pKa of compound; assay type: physicochemical

Structure (SMILES)	MIC (Candida albicans [1]) [mg/L]	Selectivity Index [4]	MIC (Candida albicans [5]) [mg/L]	other results
CN(C/C=C/C#CC(C)(C)C)Cc1cccc2ccccc12 [TERBINAFINE]	3.13 (≈ 10.7 µM)			
CCN(CC)CC(O)COc1cc2oc3cc(OCC(O)CN(CC)CC)c(OC)c(CC=C(C)C)c3c(=O)c2c(O)c1CC=C(C)C (stereo not drawn)	6.25 (≈ 9.34 µM)	5.6	6.25 (≈ 9.34 µM)	MIC (Bacillus cereus): 1.56 to 3.13 mg/L (≈ 2.33 to 4.68 µM); MIC (Staphylococcus aureus [2]): 1.56 to 3.13 mg/L (≈ 2.33 to 4.68 µM); MIC (Staphylococcus aureus [3]): 1.56 to 3.13 mg/L (≈ 2.33 to 4.68 µM); MIC (Pseudomonas aeruginosa): 25 to 50 mg/L (≈ 37.4 to 74.8 µM); MIC (Staphylococcus aureus [6]): 1.56 to 3.13 mg/L (≈ 2.33 to 4.68 µM); MIC (Klebsiella pneumoniae): 25 to 50 mg/L (≈ 37.4 to 74.8 µM)
CCCCN(C)CC(O)COc1cc2oc3cc(OCC(O)CN(C)CCCC)c(OC)c(CC=C(C)C)c3c(=O)c2c(O)c1CC=C(C)C (stereo not drawn)	3.13 (≈ 4.49 µM)	15.5	3.13 (≈ 4.49 µM)	MIC (Candida albicans [7]): 3.13 mg/L (≈ 4.49 µM); MIC (Candida albicans [8]): 6.25 mg/L (≈ 8.97 µM); MIC (Candida albicans [9]): 3.13 mg/L (≈ 4.49 µM); MIC (Candida albicans [10]): 6.25 mg/L (≈ 8.97 µM)
COc1c(OCC(O)CN2CCNCC2)cc2oc3cc(OCC(O)CN4CCNCC4)c(CC=C(C)C)c(O)c3c(=O)c2c1CC=C(C)C (stereo not drawn)	12.5 (≈ 18 µM)	2.6	12.5 (≈ 18 µM)	pKa [11]: 9.55
COc1c(OCC2CO2)cc2oc3cc(OCC4CO4)c(CC=C(C)C)c(O)c3c(=O)c2c1CC=C(C)C (stereo not drawn)	> 50		> 50	
COc1c(OCC(O)CN)cc2oc3cc(OCC(O)CN)c(CC=C(C)C)c(O)c3c(=O)c2c1CC=C(C)C (stereo not drawn)	6.25 (≈ 11.2 µM)	7.9	6.25 (≈ 11.2 µM)	pKa [11]: 10.5
CCCCCCNCC(O)COc1cc2oc3cc(OCC(O)CNCCCCCC)c(OC)c(CC=C(C)C)c3c(=O)c2c(O)c1CC=C(C)C (stereo not drawn)	12.5 (≈ 17.2 µM)	27.5	12.5 (≈ 17.2 µM)	
CC[C@@H]([C@H](C)O)n1ncn(-c2ccc(N3CCN(c4ccc(OC[C@@H]5CO[C@@](Cn6cncn6)(c6ccc(F)cc6F)C5)cc4)CC3)cc2)c1=O [POSACONAZOLE]	12.5 (≈ 17.8 µM)			
COc1c(OCC(O)CNCCNCCNCCN)cc2oc3cc(OCC(O)CNCCNCCNCCN)c(CC=C(C)C)c(O)c3c(=O)c2c1CC=C(C)C (stereo not drawn)	25 (≈ 30.7 µM)	14.9 to 29.8	12.5 (≈ 15.3 µM)	
COc1c(O)cc2oc3cc(O)c(CC=C(C)C)c(O)c3c(=O)c2c1CC=C(C)C [MANGOSTIN]	> 50	< 0.2	> 50	
COc1c(OCC(O)CN2CCOCC2)cc2oc3cc(OCC(O)CN4CCOCC4)c(CC=C(C)C)c(O)c3c(=O)c2c1CC=C(C)C (stereo not drawn)	6.25 (≈ 8.97 µM)	> 64	6.25 (≈ 8.97 µM)	
CC[N+](C)(CC)CC(O)COc1cc2oc3cc(OCC(O)C[N+](C)(CC)CC)c(OC)c(CC=C(C)C)c3c(=O)c2c(O)c1CC=C(C)C.[I-].[I-] (stereo not drawn)	6.25	2.9 to 5.7	12.5	
COC(=O)[C@H](CCCNC(=N)N)NC(=O)[C@H](CCCNC(=N)N)NC(=O)COc1cc2oc3cc(OCC(=O)N[C@@H](CCCNC(=N)N)C(=O)N[C@@H](CCCNC(=N)N)C(=O)OC)c(OC)c(CC=C(C)C)c3c(=O)c2c(O)c1CC=C(C)C	12.5 (≈ 10.6 µM)	22.2 to 44.4	6.25 (≈ 5.3 µM)	
CCCN(CCC)CC(O)COc1cc2oc3cc(OCC(O)CN(CCC)CCC)c(OC)c(CC=C(C)C)c3c(=O)c2c(O)c1CC=C(C)C (stereo not drawn)	3.13 (≈ 4.32 µM)	> 128	3.13 (≈ 4.32 µM)	MIC (Bacillus cereus): 6.25 to 12.5 mg/L (≈ 8.62 to 17.2 µM); MIC (Candida albicans [7]): 6.25 mg/L (≈ 8.62 µM); MIC (Staphylococcus aureus [2]): 6.25 to 12.5 mg/L (≈ 8.62 to 17.2 µM); MIC (Candida albicans [8]): 6.25 mg/L (≈ 8.62 µM); MIC (Staphylococcus aureus [3]): 6.25 to 12.5 mg/L (≈ 8.62 to 17.2 µM); MIC (Candida albicans [9]): 6.25 mg/L (≈ 8.62 µM); MIC (Pseudomonas aeruginosa): > 50 mg/L; MIC (Candida albicans [10]): 6.25 mg/L (≈ 8.62 µM); MIC (Staphylococcus aureus [6]): 6.25 to 12.5 mg/L (≈ 8.62 to 17.2 µM); MIC (Klebsiella pneumoniae): > 50 mg/L
COc1c(OCC(O)CNCCN)cc2oc3cc(OCC(O)CNCCN)c(CC=C(C)C)c(O)c3c(=O)c2c1CC=C(C)C (stereo not drawn)	12.5 (≈ 19.4 µM)	2.4 to 4.8	6.25 (≈ 9.72 µM)	
CCCCCCCCNCC(O)COc1cc2oc3cc(OCC(O)CNCCCCCCCC)c(OC)c(CC=C(C)C)c3c(=O)c2c(O)c1CC=C(C)C (stereo not drawn)	> 50		> 50	
CCC(C)n1ncn(-c2ccc(N3CCN(c4ccc(OCC5COC(Cn6cncn6)(c6ccc(Cl)cc6Cl)O5)cc4)CC3)cc2)c1=O (stereo not drawn) [ITRACONAZOLE]	6.25 (≈ 8.86 µM)			
COc1c(OCC(=O)N[C@@H](CCCNC(=N)N)C(=O)OC(C)(C)C)cc2oc3cc(OCC(=O)N[C@@H](CCCNC(=N)N)C(=O)OC(C)(C)C)c(CC=C(C)C)c(O)c3c(=O)c2c1CC=C(C)C	6.25 (≈ 6.57 µM)	6.3 to 12.6	12.5 (≈ 13.1 µM)	
